Measured values as given in ChEMBL document CHEMBL5705889, “Novel mutant-selective EGFR kinase inhibitors against EGFR T790M” (Nature, 2009).
Active and inactive are the calls of the source. The rule behind the calls is not given here.

Columns and labels:
BaF3 [1] = assay: cells; assay type: functional, cell-based; conditions: Mus musculus, BaF3, 72 h
[2] = C0 in mouse at 1 mg/kg, iv administered as single dose; assay type: ADME, organism-based; conditions: in vivo
Mus musculus [3] = assay: In vivo inhibition of EGFR phosphorylation in transgenic mouse harboring EGFR L858R/T790M mutant at 2.5 to 25 mg/kg administered as two doses separated by 16 hours by immunoblot analysis; assay type: functional, organism-based; conditions: dose 2.5-25 mg/kg
eIF-2-alpha kinase GCN2 = eIF-2-alpha kinase GCN2 (Homo sapiens, UniProt Q9P2K8); assay: Binding affinity to GCN2 (unknown origin) assessed as dissociation constant
[4] = MRT in mouse at 1 mg/kg, iv administered as single dose; assay type: ADME, organism-based; conditions: in vivo
[5] = MRT in mouse at 10 mg/kg, po administered as single dose; assay type: ADME, organism-based; conditions: in vivo
[6] = target: RAC-alpha serine/threonine-protein kinase (Homo sapiens) (UniProt P31749); assay: Inhibition of AKT phosphorylation in human NCI-H1975 cells at 0.01 to 1 uM incubated for 16 hrs by immunoblot analysis; assay type: cell-based; conditions: dose 0.01-1 µM
Chain of RAC-alpha serine/threonine-protein kinase (Homo sapiens) (P31749 whole entry): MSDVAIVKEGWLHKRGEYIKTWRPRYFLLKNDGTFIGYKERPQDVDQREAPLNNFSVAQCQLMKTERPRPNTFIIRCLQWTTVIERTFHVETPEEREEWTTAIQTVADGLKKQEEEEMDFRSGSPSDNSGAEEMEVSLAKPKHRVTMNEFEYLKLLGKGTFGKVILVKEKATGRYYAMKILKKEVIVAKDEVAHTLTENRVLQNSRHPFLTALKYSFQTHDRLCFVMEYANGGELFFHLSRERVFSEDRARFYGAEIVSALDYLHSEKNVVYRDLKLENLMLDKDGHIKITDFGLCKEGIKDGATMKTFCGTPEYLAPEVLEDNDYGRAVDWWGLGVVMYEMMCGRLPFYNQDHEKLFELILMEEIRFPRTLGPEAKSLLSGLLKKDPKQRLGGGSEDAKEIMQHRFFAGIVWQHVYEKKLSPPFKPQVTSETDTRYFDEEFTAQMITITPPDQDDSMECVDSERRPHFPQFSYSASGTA

PC-9 = assay: cells; assay type: functional, cell-based; conditions: Homo sapiens, PC-9, 72 h
Mus musculus [7] = assay: Invivo antitumor activity in transgenic mouse harboring EGFR L858R/T790M mutant assessed as increase in fibrosis at 25 mg/kg administered via gavage for 2 weeks by H&E staining based analysis; assay type: functional, organism-based
In short: (§1)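 EGFR-TL (L858R/T790M) or exon19 deletion-T790M (TD) inducible bitransgenic mice dosed by oral gavage daily at 25 mg/kg; vehicle 10% 1-methyl-2-pyrrolidinone:90% PEG-300. Tumors followed by MRI; lung histology by standard protocols.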

BaF3 [8] = assay: cells; assay type: functional, cell-based; conditions: Mus musculus, BaF3, 72 h; remark: listed apart in the source
BaF3 [9] = assay: Prevention of EGFR T790M mutant development in mouse BaF3 cells harboring L858R mutant assessed as reduction in resistant clones with T790M mutant at 0.001 to 1 uM; assay type: functional, cell-based; conditions: dose 0.001-1 µM
In short: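 Ba/F3 cells with EGFR L858R or delE746_A750 mutagenized with N-ethyl-N-nitrosourea, then expanded in 100 nM or 1 μM inhibitor; resistant clones isolated and characterized for EGFR T790M.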

[10] = Drug concentration in mouse plasma at 1 mg/kg, iv administered as single dose and measured after 2 hrs; assay type: ADME, organism-based
BaF3 [11] = assay: cells; assay type: functional, cell-based; conditions: Mus musculus, BaF3, 72 h; remark: listed apart in the source
[12] = Volume of distribution at steady state in mouse at 1 mg/kg, iv administered as single dose; assay type: ADME, organism-based; conditions: in vivo, read-out: Vdss
[13] = Tmax in mouse at 10 mg/kg, po administered as single dose; assay type: ADME, organism-based; conditions: in vivo
[14] = target: ALK tyrosine kinase receptor (Homo sapiens, UniProt Q9UM73); assay: Binding affinity of ALK (unknown origin) assessed as dissociation constant
Chain of ALK tyrosine kinase receptor (Q9UM73 whole entry): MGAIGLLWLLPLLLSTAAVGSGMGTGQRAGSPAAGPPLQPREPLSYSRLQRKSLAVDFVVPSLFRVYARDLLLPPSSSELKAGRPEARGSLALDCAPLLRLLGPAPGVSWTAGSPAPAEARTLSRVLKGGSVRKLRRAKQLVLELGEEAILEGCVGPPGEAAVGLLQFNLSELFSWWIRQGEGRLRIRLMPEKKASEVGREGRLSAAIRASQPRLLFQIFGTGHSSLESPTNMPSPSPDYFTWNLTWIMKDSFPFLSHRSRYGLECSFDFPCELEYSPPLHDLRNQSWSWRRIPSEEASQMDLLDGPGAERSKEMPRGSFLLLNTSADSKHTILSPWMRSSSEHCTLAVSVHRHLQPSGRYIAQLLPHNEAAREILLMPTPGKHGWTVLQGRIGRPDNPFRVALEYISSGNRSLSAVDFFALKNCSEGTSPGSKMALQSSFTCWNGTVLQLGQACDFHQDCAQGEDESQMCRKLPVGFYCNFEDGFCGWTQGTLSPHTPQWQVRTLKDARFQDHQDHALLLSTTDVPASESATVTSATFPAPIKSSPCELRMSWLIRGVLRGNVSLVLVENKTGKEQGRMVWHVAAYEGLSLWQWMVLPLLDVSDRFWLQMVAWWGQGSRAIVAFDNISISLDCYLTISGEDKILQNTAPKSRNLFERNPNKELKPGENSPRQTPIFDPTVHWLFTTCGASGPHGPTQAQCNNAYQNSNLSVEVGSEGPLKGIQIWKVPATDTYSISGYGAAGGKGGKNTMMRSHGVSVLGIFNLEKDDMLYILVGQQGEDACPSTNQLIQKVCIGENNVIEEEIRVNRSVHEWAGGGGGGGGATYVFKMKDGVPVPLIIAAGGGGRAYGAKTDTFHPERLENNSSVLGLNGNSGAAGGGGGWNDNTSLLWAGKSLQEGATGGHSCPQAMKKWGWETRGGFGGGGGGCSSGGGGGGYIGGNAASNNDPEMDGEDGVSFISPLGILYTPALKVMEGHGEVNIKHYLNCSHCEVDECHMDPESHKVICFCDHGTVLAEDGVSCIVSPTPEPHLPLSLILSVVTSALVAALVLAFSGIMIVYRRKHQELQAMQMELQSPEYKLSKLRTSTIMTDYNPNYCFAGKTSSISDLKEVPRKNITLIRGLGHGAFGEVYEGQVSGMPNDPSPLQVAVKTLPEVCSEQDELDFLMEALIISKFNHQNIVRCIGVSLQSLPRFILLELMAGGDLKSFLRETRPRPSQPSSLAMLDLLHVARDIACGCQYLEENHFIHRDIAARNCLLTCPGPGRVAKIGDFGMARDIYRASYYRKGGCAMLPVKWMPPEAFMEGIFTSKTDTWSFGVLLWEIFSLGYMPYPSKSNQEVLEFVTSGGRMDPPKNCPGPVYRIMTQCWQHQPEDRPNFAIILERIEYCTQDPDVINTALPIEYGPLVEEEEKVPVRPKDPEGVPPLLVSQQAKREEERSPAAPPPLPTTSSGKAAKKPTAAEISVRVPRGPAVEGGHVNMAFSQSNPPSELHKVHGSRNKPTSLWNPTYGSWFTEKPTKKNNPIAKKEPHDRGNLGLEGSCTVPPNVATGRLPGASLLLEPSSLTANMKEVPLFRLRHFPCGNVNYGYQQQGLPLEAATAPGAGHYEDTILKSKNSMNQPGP

[15] = target: Receptor-type tyrosine-protein kinase FLT3 (Homo sapiens, UniProt P36888, D835Y); assay: Binding affinity to FLT3 D835Y mutant (unknown origin) assessed as dissociation constant
cells [16] = assay type: functional, cell-based; conditions: Homo sapiens, NCI-H1781, 72 h
[17] = target: Epidermal growth factor receptor (Homo sapiens, UniProt P00533); assay: Inhibition of EGFR phosphorylation in human PC9 Gefitinib-resistant (GR) cells at 0.01 to 1 uM incubated for 16 hrs by immunoblot analysis; assay type: cell-based; conditions: PC9 Gefitinib-resistant (GR) cell, dose 0.01-1 µM
Chain of Epidermal growth factor receptor (P00533 whole entry): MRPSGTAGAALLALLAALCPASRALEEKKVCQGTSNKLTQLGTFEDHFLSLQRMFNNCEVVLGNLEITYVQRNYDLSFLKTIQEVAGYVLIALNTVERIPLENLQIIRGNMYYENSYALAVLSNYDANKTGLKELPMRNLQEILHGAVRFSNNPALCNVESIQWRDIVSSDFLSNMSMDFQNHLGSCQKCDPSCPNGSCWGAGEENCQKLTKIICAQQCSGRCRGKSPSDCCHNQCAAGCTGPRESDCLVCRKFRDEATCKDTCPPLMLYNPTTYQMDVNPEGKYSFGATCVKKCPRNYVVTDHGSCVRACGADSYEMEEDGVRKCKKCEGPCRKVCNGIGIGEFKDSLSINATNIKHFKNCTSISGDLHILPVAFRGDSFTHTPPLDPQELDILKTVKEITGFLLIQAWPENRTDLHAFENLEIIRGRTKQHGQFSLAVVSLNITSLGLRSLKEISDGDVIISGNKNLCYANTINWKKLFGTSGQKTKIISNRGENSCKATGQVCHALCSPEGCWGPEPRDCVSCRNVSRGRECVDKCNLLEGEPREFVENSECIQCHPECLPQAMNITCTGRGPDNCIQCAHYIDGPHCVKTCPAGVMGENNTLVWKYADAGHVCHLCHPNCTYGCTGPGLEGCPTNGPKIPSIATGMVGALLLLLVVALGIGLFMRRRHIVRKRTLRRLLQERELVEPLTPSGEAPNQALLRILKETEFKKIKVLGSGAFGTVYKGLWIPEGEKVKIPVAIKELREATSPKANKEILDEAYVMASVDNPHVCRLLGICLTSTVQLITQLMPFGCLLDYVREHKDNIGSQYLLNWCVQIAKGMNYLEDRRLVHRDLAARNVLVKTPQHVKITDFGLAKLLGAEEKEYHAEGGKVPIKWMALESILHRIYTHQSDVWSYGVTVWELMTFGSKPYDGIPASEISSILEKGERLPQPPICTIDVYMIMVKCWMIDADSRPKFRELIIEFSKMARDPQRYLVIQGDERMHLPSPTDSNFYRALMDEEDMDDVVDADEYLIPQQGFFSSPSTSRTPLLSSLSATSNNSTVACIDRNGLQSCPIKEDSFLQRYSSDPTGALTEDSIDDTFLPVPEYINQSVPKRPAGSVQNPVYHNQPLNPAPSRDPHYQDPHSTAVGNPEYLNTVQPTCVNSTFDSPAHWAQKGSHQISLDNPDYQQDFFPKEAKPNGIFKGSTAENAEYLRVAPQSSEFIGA

[18] = Drug concentration in mouse plasma at 10 mg/kg, po administered as single dose and measured after 0.25 hrs; assay type: ADME, organism-based
[19] = Drug concentration in mouse plasma at 1 mg/kg, iv administered as single dose and measured after 0.25 hrs; assay type: ADME, organism-based
BaF3 [20] = assay: cells; assay type: functional, cell-based; conditions: Mus musculus, BaF3, 72 h; remark: listed apart in the source
[21] = Clearance in mouse at 1 mg/kg, iv administered as single dose; assay type: ADME, organism-based; conditions: in vivo
Mus musculus [22] = assay: Invivo antitumor activity in transgenic mouse harboring EGFR L858R/T790M mutant assessed as reduction in nodule remnants in tumor at 25 mg/kg administered via gavage for 2 weeks by H&E staining based analysis; assay type: functional, organism-based
In short: as §1

[23] = Cmax in mouse at 10 mg/kg, po administered as single dose; assay type: ADME, organism-based; conditions: in vivo
HCC827 = assay: cells; assay type: functional, cell-based; conditions: Homo sapiens, HCC827, 72 h
[24] = Half-life in mouse at 1 mg/kg, iv administered as single dose; assay type: ADME, organism-based; conditions: in vivo
Mus musculus [25] = assay: Invivo antitumor activity in transgenic mouse harboring EGFR del19/T790M mutant assessed as reduction in nodule remnants in tumor at 25 mg/kg administered via gavage for 2 weeks by H&E staining based analysis; assay type: functional, organism-based
In short: as §1

[26] = target: Tyrosine-protein kinase Tec (Homo sapiens) (UniProt P42680); assay: Inhibition of TEC (unknown origin)
NCI-H3255 = assay: Antiproliferative activity against human NCI-H3255 cells harboring EGFR L858R mutant assessed as inhibition of cell growth incubated for 72 hrs by MTS assay; assay type: functional, cell-based; conditions: NCI-H3255, 72 h
Mus musculus [27] = assay: Invivo antitumor activity in transgenic mouse harboring EGFR L858R/T790M mutant assessed as remodelling/scarring at 25 mg/kg administered via gavage for 2 weeks by H&E staining based analysis; assay type: functional, organism-based
In short: as §1

cells [28] = assay type: functional, cell-based; conditions: Homo sapiens, NCI-H1819, 72 h
Mus musculus [29] = assay: Invivo antitumor activity in transgenic mouse harboring EGFR L858R/T790M mutant assessed as reduction in small residual nodules in tumor at 25 mg/kg administered via gavage for 2 weeks by H&E staining based analysis; assay type: functional, organism-based
In short: as §1

[30] = target: RAC-alpha serine/threonine-protein kinase (Homo sapiens) (UniProt P31749); assay: Inhibition of AKT phosphorylation in human PC9 Gefitinib-resistant (GR) cells at 0.01 to 1 uM incubated for 16 hrs by immunoblot analysis; assay type: cell-based; conditions: PC9 Gefitinib-resistant (GR) cell, dose 0.01-1 µM
[31] = Drug concentration in mouse plasma at 10 mg/kg, po administered as single dose and measured after 0.5 hrs; assay type: ADME, organism-based
[32] = AUC(0 to infinity) in mouse at 10 mg/kg, po administered as single dose; assay type: ADME, organism-based; conditions: in vivo
[33] = Drug concentration in mouse plasma at 10 mg/kg, po administered as single dose and measured after 1 hrs; assay type: ADME, organism-based
cells [34] = assay type: functional, cell-based; conditions: Homo sapiens, Gefitinib-resistant PC9, 72 h
[35] = Drug concentration in mouse plasma at 1 mg/kg, iv administered as single dose and measured after 1 hrs; assay type: ADME, organism-based
[36] = Drug concentration in mouse plasma at 10 mg/kg, po administered as single dose and measured after 6 hrs; assay type: ADME, organism-based
[37] = target: Cytoplasmic tyrosine-protein kinase BMX (Homo sapiens) (UniProt P51813); assay: Binding affinity to BMX (unknown origin)
Chain of Cytoplasmic tyrosine-protein kinase BMX (Homo sapiens) (P51813 whole entry): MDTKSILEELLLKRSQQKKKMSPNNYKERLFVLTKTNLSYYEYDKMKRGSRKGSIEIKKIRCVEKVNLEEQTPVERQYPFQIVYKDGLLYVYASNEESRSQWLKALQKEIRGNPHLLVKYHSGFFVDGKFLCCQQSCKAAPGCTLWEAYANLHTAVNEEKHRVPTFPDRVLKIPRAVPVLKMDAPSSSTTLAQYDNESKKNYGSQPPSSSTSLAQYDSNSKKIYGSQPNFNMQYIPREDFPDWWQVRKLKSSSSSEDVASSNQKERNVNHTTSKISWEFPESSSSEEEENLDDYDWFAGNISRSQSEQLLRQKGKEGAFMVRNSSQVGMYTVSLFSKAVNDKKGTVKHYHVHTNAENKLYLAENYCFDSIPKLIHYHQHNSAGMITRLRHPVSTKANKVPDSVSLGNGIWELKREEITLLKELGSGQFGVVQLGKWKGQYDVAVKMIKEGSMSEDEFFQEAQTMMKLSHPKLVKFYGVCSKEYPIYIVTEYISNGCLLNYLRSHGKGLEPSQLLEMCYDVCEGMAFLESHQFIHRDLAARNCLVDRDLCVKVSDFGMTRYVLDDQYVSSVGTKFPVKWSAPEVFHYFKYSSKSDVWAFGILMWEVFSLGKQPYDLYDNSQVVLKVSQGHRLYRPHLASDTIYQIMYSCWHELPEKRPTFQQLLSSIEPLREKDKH

[38] = target: Tyrosine-protein kinase Blk (Homo sapiens, UniProt P51451); assay: Binding affinity to BLK (unknown origin) assessed as dissociation constant
Chain of Tyrosine-protein kinase Blk (P51451 whole entry): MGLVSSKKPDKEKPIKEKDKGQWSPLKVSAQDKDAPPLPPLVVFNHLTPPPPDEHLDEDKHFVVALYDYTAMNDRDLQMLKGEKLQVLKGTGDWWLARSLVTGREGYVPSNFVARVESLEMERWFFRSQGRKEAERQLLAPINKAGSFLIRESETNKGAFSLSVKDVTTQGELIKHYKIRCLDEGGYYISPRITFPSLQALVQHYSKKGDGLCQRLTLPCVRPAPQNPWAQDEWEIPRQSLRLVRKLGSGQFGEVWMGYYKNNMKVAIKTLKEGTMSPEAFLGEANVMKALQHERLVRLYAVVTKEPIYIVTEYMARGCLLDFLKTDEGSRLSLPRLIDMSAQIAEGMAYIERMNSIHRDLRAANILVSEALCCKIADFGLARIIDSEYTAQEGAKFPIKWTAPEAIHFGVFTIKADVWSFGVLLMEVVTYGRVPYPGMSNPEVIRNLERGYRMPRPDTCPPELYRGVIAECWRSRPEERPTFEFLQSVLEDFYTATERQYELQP

SMILES: C=CC(=O)Nc1cccc(Oc2nc(Nc3ccc(N4CCN(C)CC4)cc3OC)ncc2Cl)c1
- IC50 (BaF3 [1]): > 3300 nM
- C0 [2]: 1480 ng/mL
- inhibition (Mus musculus [3]): Active
- Kd (eIF-2-alpha kinase GCN2): 140 nM
- MRT [4]: 1.51 h
- MRT [5]: 3.98 h
- inhibition [6]: Active
- IC50 (PC-9): 36 nM
- Activity (Mus musculus [7]): Active
- IC50 (BaF3 [8]): > 3300 nM
- Activity (BaF3 [9]): Active
- concentration at 2 h [10]: 80.4 ng/mL
- IC50 (BaF3 [11]): 35 nM
- Vd [12]: 1.54 L/kg
- Tmax [13]: 0.25 h
- Kd [14]: 300 nM
- Kd [15]: 33 nM
- IC50 (cells [16]): 1510 nM
- inhibition [17]: Active
- concentration at 0.25 h [18]: 429 ng/mL
- concentration at 0.25 h [19]: 627 ng/mL
- IC50 (BaF3 [20]): 619 nM
- clearance [21]: 17.1 mL/min/kg
- Activity (Mus musculus [22]): Active
- Cmax [23]: 429 ng/mL
- IC50 (HCC827): 5 nM
- half-life [24]: 1.76 h
- Activity (Mus musculus [25]): Active
- inhibition [26]: Active
- IC50 (NCI-H3255): 89 nM
- Activity (Mus musculus [27]): Active
- IC50 (cells [28]): 924 nM
- Activity (Mus musculus [29]): Active
- inhibition [30]: Active
- concentration at 0.5 h [31]: 397 ng/mL
- AUC(0-inf) [32]: 2400 ng·h/mL
- concentration at 1 h [33]: 340 ng/mL
- IC50 (cells [34]): 47 nM
- concentration at 1 h [35]: 228 ng/mL
- concentration at 6 h [36]: 140 ng/mL
- Activity [37]: inactive
- Kd [38]: 220 nM
